{
  "source": "ChEMBL document CHEMBL1275307",
  "about": "“Design, synthesis and biological evaluation of 1,3,4-oxadiazole derivatives” (2010)",
  "type_in_all_cases": "functional",
  "key": {"Escherichia coli": {"test_system": "Escherichia coli", "assay": "Antimicrobial activity against Escherichia coli MTCC 443 after 24 hrs by disk diffusion method", "outline": "(§1)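 Paper discs (6.25 mm diameter; Whatman no.1, dry-heat sterilized 140 °C, 1 h) soaked in test compound at a known concentration, placed on nutrient agar seeded with organism; solvent and growth controls plus ciprofloxacin standard included. Plates inverted, incubated 24 h at 37 °C; inhibition zone diameters measured and compared with controls.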"}, "[1]": {"test_system": "Staphylococcus epidermidis", "assay": "Antimicrobial activity against Staphylococcus epidermidis ATCC 12228 after 24 hrs by disk diffusion method", "outline": "as §1"}, "Staphylococcus aureus": {"test_system": "Staphylococcus aureus", "assay": "Antimicrobial activity against Staphylococcus aureus ATCC 25923 after 24 hrs by disk diffusion method", "outline": "as §1"}},
  "data": [
    {"smiles": "S=c1[nH]nc(-c2ccccc2)o1", "values": [
      {"measurement": "inhibition zone (IZ)", "setting": "Escherichia coli", "result": 20, "unit": "mm"},
      {"measurement": "inhibition zone (IZ)", "setting": "[1]", "result": 18, "unit": "mm"},
      {"measurement": "inhibition zone (IZ)", "setting": "Staphylococcus aureus", "result": 22, "unit": "mm"}
    ]},
    {"smiles": "CC(=O)Oc1ccccc1-c1nnc(S)o1", "values": [
      {"measurement": "inhibition zone (IZ)", "setting": "Escherichia coli", "result": 25, "unit": "mm"},
      {"measurement": "inhibition zone (IZ)", "setting": "[1]", "result": 26, "unit": "mm"},
      {"measurement": "inhibition zone (IZ)", "setting": "Staphylococcus aureus", "result": 24, "unit": "mm"}
    ]},
    {"smiles": "Cc1ccc(-c2nnc(S)o2)cc1", "values": [
      {"measurement": "inhibition zone (IZ)", "setting": "Escherichia coli", "result": 19, "unit": "mm"},
      {"measurement": "inhibition zone (IZ)", "setting": "[1]", "result": 16, "unit": "mm"},
      {"measurement": "inhibition zone (IZ)", "setting": "Staphylococcus aureus", "result": 20, "unit": "mm"}
    ]},
    {"smiles": "Sc1nnc(-c2cccnc2)o1", "values": [
      {"measurement": "inhibition zone (IZ)", "setting": "Escherichia coli", "result": 21, "unit": "mm"},
      {"measurement": "inhibition zone (IZ)", "setting": "[1]", "result": 26, "unit": "mm"},
      {"measurement": "inhibition zone (IZ)", "setting": "Staphylococcus aureus", "result": 25, "unit": "mm"}
    ]},
    {"smiles": "Cc1ccc(-c2nnc(-c3ccccc3O)o2)cc1", "values": [
      {"measurement": "inhibition zone (IZ)", "setting": "Escherichia coli", "result": 19, "unit": "mm"},
      {"measurement": "inhibition zone (IZ)", "setting": "[1]", "result": 22, "unit": "mm"},
      {"measurement": "inhibition zone (IZ)", "setting": "Staphylococcus aureus", "result": 20, "unit": "mm"}
    ]},
    {"smiles": "Cc1ccccc1-c1nnc(-c2ccccc2O)o1", "values": [
      {"measurement": "inhibition zone (IZ)", "setting": "Escherichia coli", "result": 23, "unit": "mm"},
      {"measurement": "inhibition zone (IZ)", "setting": "[1]", "result": 24, "unit": "mm"},
      {"measurement": "inhibition zone (IZ)", "setting": "Staphylococcus aureus", "result": 23, "unit": "mm"}
    ]},
    {"smiles": "Oc1ccccc1-c1nnc(-c2ccccc2)o1", "values": [
      {"measurement": "inhibition zone (IZ)", "setting": "Escherichia coli", "result": 19, "unit": "mm"},
      {"measurement": "inhibition zone (IZ)", "setting": "[1]", "result": 18, "unit": "mm"},
      {"measurement": "inhibition zone (IZ)", "setting": "Staphylococcus aureus", "result": 21, "unit": "mm"}
    ]},
    {"smiles": "c1ccc(-c2nnc(-c3cccnc3)o2)cc1", "values": [
      {"measurement": "inhibition zone (IZ)", "setting": "Escherichia coli", "result": 24, "unit": "mm"},
      {"measurement": "inhibition zone (IZ)", "setting": "[1]", "result": 25, "unit": "mm"},
      {"measurement": "inhibition zone (IZ)", "setting": "Staphylococcus aureus", "result": 24, "unit": "mm"}
    ]},
    {"smiles": "Oc1ccccc1-c1nnc(Cc2ccc3ccccc3c2)o1", "values": [
      {"measurement": "inhibition zone (IZ)", "setting": "Escherichia coli", "result": 21, "unit": "mm"},
      {"measurement": "inhibition zone (IZ)", "setting": "[1]", "result": 25, "unit": "mm"},
      {"measurement": "inhibition zone (IZ)", "setting": "Staphylococcus aureus", "result": 23, "unit": "mm"}
    ]},
    {"smiles": "Oc1ccccc1-c1nnc(S)o1", "values": [
      {"measurement": "inhibition zone (IZ)", "setting": "Escherichia coli", "result": 18, "unit": "mm"},
      {"measurement": "inhibition zone (IZ)", "setting": "[1]", "result": 22, "unit": "mm"},
      {"measurement": "inhibition zone (IZ)", "setting": "Staphylococcus aureus", "result": 24, "unit": "mm"}
    ]},
    {"smiles": "O=C(O)c1cn(C2CC2)c2cc(N3CCNCC3)c(F)cc2c1=O", "note": "[CIPROFLOXACIN]", "values": [
      {"measurement": "inhibition zone (IZ)", "setting": "[1]", "result": 30, "unit": "mm"},
      {"measurement": "inhibition zone (IZ)", "setting": "Staphylococcus aureus", "result": 29, "unit": "mm"}
    ]}
  ]
}
